Measurements from ChEMBL document CHEMBL3997769, “Discovery and preclinical evaluation of 7-benzyl-N-(substituted)-pyrrolo[3,2-d]pyrimidin-4-amines as single agents with microtubule targeting effects along with triple-acting angiokinase inhibition as antitumor agents” (Bioorg Med Chem, 2017).

Legend:
[1] = Inhibition of bovine brain tubulin assembly preincubated for 15 mins followed by GTP addition measured for 20 mins by spectrophotometric method; parameters: species or system Bos taurus
A-431 = experiment: Cytotoxicity against human A431 cells; format: functional, cell-based
Chorioallantoic membrane = experiment: Antiangiogenic activity in Leghorn chicken egg chorioallantoic membrane assessed as inhibition of human VEGF-165/bFGF-induced blood vessels formation measured after 40 hrs by microscopic method; format: functional, tissue-based; details: Gallus gallus
HeLa = experiment: Growth inhibition of human HeLa cells measured after 96 hrs by sulforhodamine B assay; format: functional, cell-based
In short: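 Exposed 96 h to varying compound concentrations in 0.5% DMSO. Cell protein measured by sulforhodamine B; IC50 = concentration halving the increase in cell protein versus untreated cultures.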

| Compound | IC50 [1] [nM] | IC50 (A-431) [nM] | IC50 (Chorioallantoic membrane) [nM] | IC50 (HeLa) [nM] |
| --- | --- | --- | --- | --- |
| COc1ccc(N(C)c2nc(N)nc3c(Cc4ccccc4)c[nH]c23)cc1 | > 20000 | 700 | 2300 | – |
| COc1ccc2c(c1)CCCN2c1nc(C)nc2c(Cc3ccccc3)cn(C)c12 | – | – | – | 60 |
| COc1ccc2c(c1)CCCN2c1nc(N)nc2c(Cc3ccccc3)c[nH]c12 | 13000 | – | – | – |
| COc1ccc(Nc2nc(C)nc3c(Cc4ccccc4)cn(C)c23)cc1 | > 20000 | 2300 | 8700 | – |
